Data published in ChEMBL document CHEMBL1629656, “Oritavancin kills stationary-phase and biofilm Staphylococcus aureus cells in vitro” (Antimicrob Agents Chemother, 2009).
≈ marks a conversion by molar mass, not a printed value. Calls of active or inactive are those of the source. The calls are words filed in the database; no cut-off is given here.

How the values were obtained:
Staphylococcus aureus [1] = assay: Bactericidal activity against stationary-phase methicillin-sensitive Staphylococcus aureus ATCC 29213 grown on nutrient-depleted CAMHB medium at 16 ug/ml after 24 hrs by time kill analysis; assay type: functional, organism-based
Outline: (§1)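 Overnight stationary-phase cultures inoculated at ~10^7 CFU/ml into strain-matched spent CAMHB (pH 7.0, filter-sterilized). Oritavancin was kept at 0.002% polysorbate 80; daptomycin wells had 50 μg/ml CaCl2. Incubation at 37°C, 225 rpm. Samples were charcoal-quenched (25 mg/ml) before plating; points are means of duplicates. Bactericidal means ≥3-log drop at 24 h versus inoculum. ≥3 repeats.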

Staphylococcus aureus [2] = assay: Antimicrobial activity against stationary-phase methicillin-sensitive Staphylococcus aureus ATCC 29213 assessed as membrane permeability at 4 ug/ml after 30 mins by propidium iodide staining-based fluorescence spectrophotometry; assay type: functional, organism-based
Outline: (§2)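 Cells prepared as for depolarization, in HEPES-CaCl2 buffer with glucose (exponential) or without (stationary), OD600 0.005. Syto 9 at 5 μM and propidium iodide at 30 μM. Drug added without polysorbate 80. Loss of Syto 9 fluorescence (ex 485/em 535 nm) read for 30 min. Three repeats.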

Staphylococcus aureus [3] = assay: Bactericidal activity against exponential-phase methicillin-sensitive Staphylococcus aureus ATCC 29213 grown on nutrient-depleted CAMHB medium at 4 ug/ml after 24 hrs by time kill analysis; assay type: functional, organism-based
Staphylococcus aureus [4] = assay: Bactericidal activity against stationary-phase methicillin-resistant Staphylococcus aureus ATCC 33591 grown on nutrient-depleted CAMHB medium at 4 ug/ml after 24 hrs by time kill analysis; assay type: functional, organism-based; outline: as §1
Staphylococcus aureus [5] = assay: Antimicrobial activity against stationary-phase methicillin-sensitive Staphylococcus aureus ATCC 29213 membrane depolarization at 4 ug/ml after 30 mins using DiSC3(5) dye based fluorescence spectrophotometry; assay type: functional, organism-based
Outline: (§3)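 Cells loaded with 1.5 μM DiSC3(5) 30 min in the dark at ambient temperature, diluted to OD600 0.005. Drug added without polysorbate 80. Fluorescence (ex 612/em 665 nm) followed for 30 min. Three repeats.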

Staphylococcus aureus [6] = assay: Bactericidal activity against stationary-phase methicillin-sensitive Staphylococcus aureus ATCC 29213 grown on nutrient-depleted CAMHB medium at 4 ug/ml after 24 hrs by time kill analysis; assay type: functional, organism-based; outline: as §1
Staphylococcus aureus [7] = assay: Antimicrobial activity against exponential-phase methicillin-sensitive Staphylococcus aureus ATCC 29213 assessed as membrane depolarization at 4 ug/ml after 30 mins using DiSC3(5) dye based fluorescence spectrophotometry; assay type: functional, organism-based; outline: as §3
Staphylococcus aureus [8] = assay: Bactericidal activity against stationary-phase methicillin-sensitive Staphylococcus aureus ATCC 29213 assessed as log reduction in bacterial count at 4 ug/ml within 2 hrs by time kill analysis; assay type: functional
Staphylococcus aureus [9] = assay: Bactericidal activity against exponential-phase methicillin-sensitive Staphylococcus aureus ATCC 29213 grown on nutrient-depleted CAMHB medium at 0.5 ug/ml after 24 hrs by time kill analysis; assay type: functional, organism-based
Staphylococcus aureus [10] = assay: Bactericidal activity against exponential-phase methicillin-sensitive Staphylococcus aureus ATCC 29213 grown on nutrient-depleted CAMHB medium at 16 ug/ml after 24 hrs by time kill analysis; assay type: functional, organism-based
Staphylococcus aureus [11] = assay: Bactericidal activity against stationary-phase methicillin-resistant Staphylococcus aureus ATCC 33591 grown on nutrient-depleted CAMHB medium at 2 ug/ml after 24 hrs by time kill analysis; assay type: functional, organism-based; outline: as §1
Staphylococcus aureus [12] = assay: Antimicrobial activity against exponential-phase methicillin-sensitive Staphylococcus aureus ATCC 29213 assessed as membrane permeability at 4 ug/ml after 30 mins by propidium iodide staining-based fluorescence spectrophotometry; assay type: functional, organism-based; outline: as §2
Staphylococcus aureus [13] = assay: Bactericidal activity against stationary-phase vancomycin-resistant Staphylococcus aureus isolate VRS5 grown on nutrient-depleted CAMHB medium at 4 ug/ml after 24 hrs by time kill analysis; assay type: functional, organism-based; outline: as §1
Staphylococcus aureus [14] = assay: Bactericidal activity against stationary-phase vancomycin-resistant Staphylococcus aureus isolate VRS5 grown on nutrient-depleted CAMHB medium at 2 ug/ml after 24 hrs by time kill analysis
Staphylococcus aureus [15] = assay: Bactericidal activity against exponential-phase methicillin-sensitive Staphylococcus aureus ATCC 29213 assessed as log reduction in bacterial count at 4 ug/ml within 2 hrs by time kill analysis; assay type: functional
Staphylococcus aureus [16] = assay: Bacteriostatic activity against stationary-phase vancomycin-resistant Staphylococcus aureus isolate VRS5 grown on nutrient-depleted CAMHB medium at 8 ug/ml after 24 hrs by time kill analysis; assay type: functional, organism-based; outline: as §1
Staphylococcus aureus [17] = assay: Bacteriostatic activity against stationary-phase methicillin-resistant Staphylococcus aureus ATCC 33591 grown on nutrient-depleted CAMHB medium at 8 ug/ml after 24 hrs by time kill analysis; assay type: functional, organism-based; outline: as §1
Staphylococcus aureus [18] = assay: Antimicrobial activity against methicillin-sensitive Staphylococcus aureus ATCC 29213 assessed as inhibition of biofilm formation after 24 hrs by serial dilution method in presence of 0.002% polysorbate 80; assay type: functional
Staphylococcus aureus [19] = assay: Antimicrobial activity against 4.6 X 10^6 CFU/peg methicillin-susceptible Staphylococcus aureus ATCC 29213 planktonic cells by broth microdilution method
Staphylococcus aureus [20] = assay: Antimicrobial activity against methicillin-sensitive Staphylococcus aureus ATCC 29213 planktonic cells by broth microdilution method in presence of 0.002% polysorbate 80; assay type: functional
Staphylococcus aureus [21] = assay: Antimicrobial activity against methicillin-resistant Staphylococcus aureus ATCC 33591 assessed as inhibition of biofilm formation after 24 hrs by serial dilution method in presence of 0.002% polysorbate 80; assay type: functional
Staphylococcus aureus [22] = assay: Antimicrobial activity against methicillin-resistant Staphylococcus aureus ATCC 33591 planktonic cells by broth microdilution method in presence of 0.002% polysorbate 80; assay type: functional
Staphylococcus aureus [23] = assay: Antimicrobial activity against vancomycin-resistant Staphylococcus aureus isolate VRS5 planktonic cells by broth microdilution method in presence of 0.002% polysorbate 80; assay type: functional
Homo sapiens = assay: fCmax in human at 450 […]; assay type: ADME, organism-based; conditions: in vivo
Staphylococcus aureus [24] = assay: Antimicrobial activity against exponential-phase methicillin-sensitive Staphylococcus aureus ATCC 29213 grown on nutrient-depleted CAMHB medium assessed as membrane permeability at 16 ug/ml after 30 mins by propidium iodide staining-based fluorescence spectrophotometry; assay type: functional, organism-based
Outline: (§4)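 Cells prepared as for depolarization: exponential-phase ATCC 29213 in HEPES-CaCl2 buffer with 5 mM glucose, stationary-phase without glucose, final OD600 0.005. Stained with 5 μM Syto 9 plus 30 μM propidium iodide. Fluorescence (ex 485/em 535 nm) monitored for 30 min after drug addition, without polysorbate 80. Three repeats; one shown.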

Staphylococcus aureus [25] = assay: Antimicrobial activity against stationary-phase methicillin-sensitive Staphylococcus aureus ATCC 29213 grown on nutrient-depleted CAMHB medium assessed as membrane permeability at 16 ug/ml after 30 mins by propidium iodide staining-based fluorescence spectrophotometry; assay type: functional, organism-based; outline: as §4
Staphylococcus aureus [26] = assay: Antimicrobial activity against exponential-phase methicillin-sensitive Staphylococcus aureus ATCC 29213 grown on nutrient-depleted CAMHB medium assessed as membrane depolarization at 16 ug/ml after 30 mins using DiSC3(5) dye based fluorescence spectrophotometry; assay type: functional, organism-based
Outline: (§5)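 MSSA ATCC 29213 exponential-phase cells (OD600 ≈0.25 subculture in CAMHB) or stationary-phase cells were washed in 10 mM HEPES-Cl pH 7.5 with 50 μg/ml CaCl2; buffer had 5 mM glucose for exponential cells and none for stationary cells. Cells were loaded with 1.5 μM DiSC3(5) for 30 min in the dark, then diluted to OD600 0.005. Drug was added without polysorbate 80 and fluorescence (ex 612/em 665 nm) followed in real time for 30 min. Three repeats; one shown.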

Staphylococcus aureus [27] = assay: Inhibition of cell division in stationary-phase methicillin-resistant Staphylococcus aureus ATCC 43300 assessed as absence of appearance of septal midline at 16 ug/ml by transmission electron microscopy; assay type: functional, organism-based
Outline: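 Stationary-phase MRSA ATCC 43300 (5 × 10^7 CFU/ml) exposed for 3 h in nutrient-depleted CAMHB. Cells were fixed in 2.5% glutaraldehyde, post-fixed in 2% osmium tetroxide and en bloc stained with uranyl acetate. Samples were ethanol-dehydrated, embedded in LR White, thin-sectioned, and stained with uranyl acetate/lead citrate. Septa were viewed by TEM at 100 kV.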

Staphylococcus aureus [28] = assay: Antimicrobial activity against stationary-phase methicillin-sensitive Staphylococcus aureus ATCC 29213 grown on nutrient-depleted CAMHB medium assessed as membrane depolarization at 16 ug/ml after 30 mins using DiSC3(5) dye based fluorescence spectrophotometry; assay type: functional, organism-based; outline: as §5
Staphylococcus aureus [29] = assay: Bactericidal activity against exponential-phase methicillin-sensitive Staphylococcus aureus ATCC 29213 assessed as log reduction in bacterial count at 16 ug/ml within 15 mins by time kill analysis; assay type: functional
Outline: (§6)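 Short (2-h) time-kill of ATCC 29213 at OD600 0.005 (~10^6 CFU/ml) in 10 mM HEPES-Cl pH 7.5 with 50 μg/ml CaCl2. Exponential cells had 5 mM glucose and stationary cells none. Oritavancin was tested without polysorbate 80; viable counts were taken by serial dilution plating. Three repeats; one shown.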

Staphylococcus aureus [30] = assay: Bactericidal activity against stationary-phase methicillin-sensitive Staphylococcus aureus ATCC 29213 assessed as log reduction in bacterial count at 16 ug/ml within 2 hrs by time kill analysis; assay type: functional; outline: as §6
Staphylococcus aureus [31] = assay: Antimicrobial activity against 4.6 X 10^6 CFU/peg methicillin-susceptible Staphylococcus aureus ATCC 29213 assessed as inhibition of biofilm formation after 24 hrs by serial dilution method
Staphylococcus aureus [32] = assay: Bactericidal activity against stationary-phase vancomycin-resistant Staphylococcus aureus isolate VRS5 grown on nutrient-depleted CAMHB medium 16 ug/ml after 24 hrs by time kill analysis; assay type: functional, organism-based; outline: as §1
Staphylococcus aureus [33] = assay: Antimicrobial activity against vancomycin-resistant Staphylococcus aureus isolate VRS5 assessed as inhibition of biofilm formation after 24 hrs by serial dilution method in presence of 0.002% polysorbate 80; assay type: functional

Structure (SMILES)	Activity (Staphylococcus aureus [1])	Activity (Staphylococcus aureus [3])	Activity (Staphylococcus aureus [4])	Activity (Staphylococcus aureus [6])	Activity (Staphylococcus aureus [9])	Activity (Staphylococcus aureus [10])	Activity (Staphylococcus aureus [11])	Activity (Staphylococcus aureus [13])	Activity (Staphylococcus aureus [14])	MBEC (Staphylococcus aureus [18])	MIC (Staphylococcus aureus [20])	MBEC (Staphylococcus aureus [21])	MIC (Staphylococcus aureus [23])	further results
CCCCCCCCCC(=O)N[C@@H](Cc1c[nH]c2ccccc12)C(=O)N[C@H](CC(N)=O)C(=O)N[C@@H](CC(=O)O)C(=O)N[C@@H]1C(=O)NCC(=O)N[C@@H](CCCN)C(=O)N[C@@H](CC(=O)O)C(=O)N[C@H](C)C(=O)N[C@@H](CC(=O)O)C(=O)NCC(=O)N[C@H](CO)C(=O)N[C@@H]([C@H](C)CC(=O)O)C(=O)N[C@@H](CC(=O)c2ccccc2N)C(=O)O[C@@H]1C	inactive	Active	Active	inactive	Active	Active	Active	inactive	inactive					Activity (Staphylococcus aureus [2]): inactive; Activity (Staphylococcus aureus [5]): inactive; Activity (Staphylococcus aureus [7]): Active; FC (Staphylococcus aureus [8]): 0.7; Activity (Staphylococcus aureus [12]): Active; FC (Staphylococcus aureus [15]): 3.4
CC(=O)NC[C@H]1CN(c2ccc(N3CCOCC3)c(F)c2)C(=O)O1 [LINEZOLID]										>128 µg/mL	8 µg/mL			Activity (Staphylococcus aureus [16]): inactive; Activity (Staphylococcus aureus [17]): inactive; MIC (Staphylococcus aureus [19]): 8 µg/mL (≈ 23.7 µM)
CO[C@H]1/C=C/O[C@@]2(C)Oc3c(C)c(O)c4c(O)c(c(/C=N/N5CCN(C)CC5)c(O)c4c3C2=O)NC(=O)/C(C)=C\C=C\[C@H](C)[C@H](O)[C@@H](C)[C@@H](O)[C@@H](C)[C@H](OC(C)=O)[C@@H]1C [RIFAMPIN]			Active				Active	inactive	inactive	4 µg/mL	< 0.02 µg/mL	0.25 µg/mL	< 0.03 µg/mL	MIC (Staphylococcus aureus [22]): < 0.03 µg/mL; fCmax (Homo sapiens): 2 µg/mL
CN[C@H](CC(C)C)C(=O)N[C@H]1C(=O)N[C@@H](CC(N)=O)C(=O)N[C@H]2C(=O)N[C@H]3C(=O)N[C@H](C(=O)N[C@H](C(=O)O)c4cc(O)cc(O)c4-c4cc3ccc4O)[C@H](O)c3ccc(c(Cl)c3)Oc3cc2cc(c3O[C@@H]2O[C@H](CO)[C@@H](O)[C@H](O)[C@H]2O[C@H]2C[C@](C)(N)[C@H](O)[C@H](C)O2)Oc2ccc(cc2Cl)[C@H]1O [VANCOMYCIN]	inactive	Active		inactive	Active	Active				>128 µg/mL		>=128 ug ml-1	> 128 µg/mL	Activity (Staphylococcus aureus [24]): inactive; Activity (Staphylococcus aureus [25]): inactive; Activity (Staphylococcus aureus [26]): inactive; inhibition (Staphylococcus aureus [27]): inactive; Activity (Staphylococcus aureus [28]): inactive; Activity (Staphylococcus aureus [29]): inactive; Activity (Staphylococcus aureus [30]): inactive; MBEC (Staphylococcus aureus [31]): >128 µg/mL; Activity (Staphylococcus aureus [32]): inactive; MBEC (Staphylococcus aureus [33]): >128 µg/mL
